Tests used:
[1] = Lipophilicity, logD of the compound at pH 7.4; format: physicochemical; details: buffer
Summary of the method: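 Shake-flask octanol:water partition at pH 7.4, with MS analysis of samples.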

[2] = Intrinsic clearance in human liver microsomes; format: ADME; details: read-out: CLH
[3] = Apparent permeability in RRCK cells; format: ADME, cell-based, Canis lupus familiaris, MDCKII-LE; details: dog, MDCK
[4] = system: Hepatocyte; assay: Drug metabolism in human hepatocytes assessed as compound oxidation; format: ADME, cell-based
[5] = molecular target: T1, CYP2C8 (Homo sapiens, UniProt P10632); assay: Inhibition of CYP2C8 (unknown origin) at 3 uM; format: ADME
T1 sequence (P10632 whole entry): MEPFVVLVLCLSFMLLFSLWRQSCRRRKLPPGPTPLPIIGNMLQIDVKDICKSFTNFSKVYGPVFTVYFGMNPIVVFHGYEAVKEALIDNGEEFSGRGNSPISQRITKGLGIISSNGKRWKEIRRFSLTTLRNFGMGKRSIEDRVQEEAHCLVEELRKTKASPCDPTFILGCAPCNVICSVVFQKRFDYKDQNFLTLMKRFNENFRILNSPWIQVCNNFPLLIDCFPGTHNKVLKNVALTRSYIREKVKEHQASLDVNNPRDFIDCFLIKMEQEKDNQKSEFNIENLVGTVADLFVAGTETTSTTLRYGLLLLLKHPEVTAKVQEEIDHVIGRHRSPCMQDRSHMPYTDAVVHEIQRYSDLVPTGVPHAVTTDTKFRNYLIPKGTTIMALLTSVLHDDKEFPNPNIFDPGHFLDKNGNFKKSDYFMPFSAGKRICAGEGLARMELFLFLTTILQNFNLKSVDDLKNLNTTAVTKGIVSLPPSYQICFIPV

[6] = molecular target: CYP2C9 (Homo sapiens, UniProt P11712); assay: Inhibition of CYP2C9 (unknown origin) at 3 uM; format: ADME
Chain of CYP2C9 (P11712 whole entry): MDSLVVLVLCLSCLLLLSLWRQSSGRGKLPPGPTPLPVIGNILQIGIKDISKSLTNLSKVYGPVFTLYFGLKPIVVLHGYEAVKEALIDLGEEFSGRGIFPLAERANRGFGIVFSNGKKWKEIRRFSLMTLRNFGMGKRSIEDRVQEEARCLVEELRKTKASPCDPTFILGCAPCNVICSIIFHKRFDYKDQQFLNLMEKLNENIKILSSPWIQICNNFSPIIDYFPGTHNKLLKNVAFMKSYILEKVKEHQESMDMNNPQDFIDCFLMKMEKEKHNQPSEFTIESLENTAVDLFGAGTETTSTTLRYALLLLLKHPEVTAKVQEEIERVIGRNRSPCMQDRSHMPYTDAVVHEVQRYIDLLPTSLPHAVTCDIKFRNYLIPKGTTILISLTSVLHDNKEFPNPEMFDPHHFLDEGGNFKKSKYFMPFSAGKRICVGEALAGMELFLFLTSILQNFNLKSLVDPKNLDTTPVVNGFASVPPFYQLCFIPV

[7] = molecular target: Cytochrome P450 2C9 (Homo sapiens, UniProt P11712); assay: Drug metabolism in human hepatocytes assessed as CYP2C9-mediated compound oxidation; format: ADME, cell-based, Hepatocyte
Chain of Cytochrome P450 2C9 (P11712 whole entry): as above

Row | Compound | logD [1] | microsomal CLint [2] [µL/min/mg] | Papp [3] [×10⁻⁶ cm/s] | Stability [4] | inhibition at 3 µM [5] [%] | inhibition at 3 µM [6] [%] | Drug metabolism [4] | Drug metabolism [7]
1 | COc1cccc(CC(=O)N2Cc3ccc(S(=O)(=O)Nc4cnn(C5CCOCC5)n4)cc3C2)c1 | 0.9 | < 8 | 5 | Stable |  |  |  | 
2 | COc1cccc(CC(=O)N2Cc3ccc(S(=O)(=O)N(C)CCc4cccc(F)c4)cc3C2)c1 | 3.9 | > 320 | 4 |  |  |  |  | 
3 | COc1cccc(CC(=O)N2Cc3ccc(S(=O)(=O)Nc4cnn(-c5ccccc5)n4)cc3C2)c1 | 2.3 | 273 | 15 |  | 48 | 88 | metabolite_detected | metabolite_detected

Next, values leading:

Row | logD [1] | microsomal CLint [2] [µL/min/mg] | Papp [3] [×10⁻⁶ cm/s] | Stability [4] | inhibition at 3 µM [5] [%] | inhibition at 3 µM [6] [%] | Drug metabolism [4] | Drug metabolism [7] | Compound
4 | 1.5 | < 8 | 7 |  |  |  |  |  | COc1cccc(CC(=O)N2Cc3ccc(S(=O)(=O)Nc4cnn(C5CC(F)(F)C5)n4)cc3C2)c1
5 | 1.4 | < 8 | 25 |  |  |  |  |  | COc1cccc(CC(=O)N2Cc3ccc(S(=O)(=O)Nc4cnn(C(C)C)n4)cc3C2)c1

Reference: ChEMBL document CHEMBL3612040, “Discovery of Selective Small Molecule Inhibitors of Monoacylglycerol Acyltransferase 3” (J Med Chem, 2015)
